In ChEMBL document CHEMBL5584302, “Exploration of Hydrazide-Based HDAC8 PROTACs for the Treatment of Hematological Malignancies and Solid Tumors” (J Med Chem, 2024):
The source made the active and inactive calls. The rule behind the calls is not given here.

Experiments:
HCT-116 [1] = assay: Induction of apoptosis in human HCT-116 cells assessed as increase in caspase 3/7 activity incubated for 48 hrs; format: functional, cell-based; details: dose 12.5-5 µM
Jurkat [2] = assay: Upregulation of Ac-HH3 level in human Jurkat cells at 1 uM measured after 6 hrs by Western blot analysis; format: functional, cell-based
How it was run: (§1)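 Jurkat cells exposed to the indicated compound concentrations for 6 h. Ac-SMC3 and Ac-HH3 were detected by Western blot with GAPDH as loading control. Bands were quantified by densitometry and normalized to the DMSO-treated group. Data are mean ± SEM of two independent experiments, compared with DMSO by one-way ANOVA.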

Jurkat [3] = assay: Induction of apoptosis in human Jurkat cells at 1.1 to 10 uM measured after 24 to 48 hrs by AnnexinV/FITC and PI staining based flow cytometry analysis; format: functional, cell-based; details: dose 1.1-10 µM, time 24-48 hrs
Jurkat [4] = assay: cells; details: Homo sapiens
Jurkat [5] = assay: Induction of cell death in human Jurkat cells at 5 uM measured after 48 hrs in presence of ferrostatin-1 by flow cytometry analysis; format: functional, cell-based
Jurkat [6] = assay: Induction of ferroptosis in human Jurkat cells assessed as increase in lipid peroxidation incubated for 24 hrs by BODIPY 581/591 C11 staining based flow cytometry analysis; format: functional, cell-based; details: dose 0.37-10 µM
Jurkat [7] = assay: cells; details: Homo sapiens; remark: listed apart in the source
Jurkat [8] = assay: Effect on IKZF1 level in human Jurkat cells at upto 10 uM by Western blot analysis; format: functional, cell-based
How it was run: (§2)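 Jurkat cells were treated with graded concentrations for 6 h, alongside 10 μM pomalidomide. IKZF1, IKZF3 and GSPT1 were detected by Western blot, with GAPDH as the loading control.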

Jurkat [9] = assay: Effect on IKZF3 level in human Jurkat cells at upto 10 uM by Western blot analysis; format: functional, cell-based; how it was run: as §2
HCT-116 [10] = assay: Induction of apoptosis in human HCT-116 cells measured after 48 hrs by AnnexinV/FITC and PI staining based flow cytometry analysis; format: functional, cell-based; details: dose 1.1-10 µM
Jurkat [11] = assay: Upregulation of AcHH3 level on human Jurkat cells at 0.04 to 10 uM measured after 48 hrs by Western blot analysis; format: functional, cell-based; details: dose 0.04-10 µM
HCT-116 [12] = assay: Upregulation of Ac-HH3 level in human HCT-116 cells incubated for 6 hrs by Western blot analysis; format: functional, cell-based; details: dose 0.004-3.3 µM
How it was run: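 HCT116 cells were incubated with graded concentrations for 6 h. Ac-HH3 was detected by Western blot with GAPDH as the loading control, then quantified by densitometry and normalized to DMSO-treated cells. Data are mean ± SEM of two independent experiments, compared against DMSO by one-way ANOVA.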

Jurkat [13] = assay: Induction of apoptosis in human Jurkat cells assessed as increase in caspase 3/7 activity at 5 uM incubated for 48 hrs; format: functional, cell-based
Jurkat [14] = assay: Induction of cell death in human Jurkat cells at 5 uM measured after 48 hrs in presence of necrostatin-1 by flow cytometry analysis; format: functional, cell-based
THP-1 [15] = assay: Induction of ferroptosis in human THP-1 cells assessed as increase in lipid peroxidation at 0.37 to 10 uM incubated for 24 hrs by BODIPY 581/591 C11 staining based flow cytometry analysis; format: functional, cell-based; details: dose 0.37-10 µM
A549 = assay: cells; details: Homo sapiens
Jurkat [16] = assay: cells; details: Homo sapiens; remark: listed apart in the source
HCT-116 [17] = assay: Upregulation of Ac-SMC3 level in human HCT-116 cells incubated for 6 hrs by Western blot analysis; format: functional, cell-based; details: dose 0.004-3.3 µM
How it was run: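 HCT116 cells were treated 6 h with the indicated concentrations. Ac-SMC3 was measured by Western blot with GAPDH as loading control, quantified by densitometry and normalized to the DMSO group. Data are mean ± SEM from two independent experiments; one-way ANOVA vs DMSO.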

Jurkat [18] = assay: Induction of cell death in human Jurkat cells at 5 uM measured after 48 hrs in presence of chloroquine by flow cytometry analysis; format: functional, cell-based
HCT-116 [19] = assay: Induction of apoptosis in human HCT-116 cells assessed as increase in caspase 3/7 activity at 5 uM incubated for 48 hrs; format: functional, cell-based
Jurkat [20] = assay: Induction of cell death in human Jurkat cells at 5 uM measured after 48 hrs in presence of Z-VAD-FMK by flow cytometry analysis; format: functional, cell-based
Jurkat [21] = assay: Upregulation of Ac-tubulin level in human Jurkat cells at upto 1 uM measured after 6 hrs by Western blot analysis; format: functional, cell-based
How it was run: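 Jurkat cells were treated for 6 h at the indicated concentrations. Acetylated tubulin was probed by Western blot, with GAPDH as loading control.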

HCT-116 [22] = assay: cells; details: Homo sapiens
HCT-116 [23] = assay: Induction of apoptosis in human HCT-116 cells assessed as necrotic cells at 1.1 uM measured after 48 hrs by AnnexinV/FITC and PI staining based flow cytometry analysis (reference value: […]); format: functional
Jurkat [24] = assay: Upregulation of AcHH4 level on human Jurkat cells at 0.04 to 10 uM measured after 48 hrs by Western blot analysis; format: functional, cell-based; details: dose 0.04-10 µM
Jurkat [25] = assay: cells; details: Homo sapiens; remark: listed apart in the source
Jurkat [26] = assay: Upregulation of Ac-SMC3 level in human Jurkat cells at 1 uM measured after 6 hrs by Western blot analysis; format: functional, cell-based; how it was run: as §1
Jurkat [27] = assay: Upregulation of Ac-SMC3 level in human Jurkat cells incubated for 6 hrs by Western blot analysis; format: functional, cell-based; details: dose <= 1.0 µM; how it was run: as §1
Jurkat [28] = assay: Induction of cell cycle arrest in human Jurkat cells assessed as accumulation of cells at G0/G1 phase measured after 48 hrs by PI staining based flow cytometry analysis; format: functional; details: dose 0.13-3.3 µM
Jurkat [29] = assay: Induction of ferroptosis in human Jurkat cells assessed as increase in lipid peroxidation incubated for 48 hrs by BODIPY 581/591 C11 staining based flow cytometry analysis; format: functional, cell-based
HCT-116 [30] = assay: Upregulation of Ac-HH3 level in human HCT-116 cells at 0.04 to 3.3 uM measured after 24 hrs by Western blot analysis; format: functional, cell-based; details: dose 0.04-3.3 µM
Jurkat [31] = assay: Effect on GSPT1 level in human Jurkat cells at upto 10 uM by Western blot analysis; format: functional, cell-based; how it was run: as §2
Jurkat [32] = assay: Induction of apoptosis in human Jurkat cells assessed as increase in caspase 3/7 activity incubated for 48 hrs; format: functional, cell-based; details: dose upper 5.0 µM
HCT-116 [33] = assay: Induction of cell cycle arrest in human HCT-116 cells assessed as accumulation of cells at G2/M phase measured after 48 hrs by PI staining based flow cytometry analysis; format: functional; details: dose 0.13-3.3 µM
THP-1 [34] = assay: Upregulation of Ac-HH3 level in human THP-1 cells at 0.04 to 3.3 uM measured after 24 hrs by Western blot analysis; format: functional, cell-based; details: dose 0.04-3.3 µM
How it was run: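 THP-1 cells were exposed to the compound at the indicated concentrations for 24 h, then immunoblotted for Ac-HH3, Ac-SMC3, Ac-tubulin and HDAC8 with GAPDH as loading control. Band intensities were quantified and normalized to the DMSO-treated group. Data are mean ± SEM of two independent experiments, analysed by one-way ANOVA against DMSO.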

HCT-116 [35] = assay: Induction of ferroptosis in human HCT-116 cells assessed as increase in lipid peroxidation at low concentration incubated for 24 hrs by BODIPY 581/591 C11 staining based flow cytometry analysis; format: functional, cell-based; details: dose 0.37-10 µM
THP-1 [36] = assay: cells; details: Homo sapiens
Jurkat [37] = assay: Upregulation of Ac-HH3 level in human Jurkat cells measured after 24 hrs by Western blot analysis; format: functional, cell-based; details: dose <= 10000.0 nM
How it was run: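 Jurkat cells were incubated 24 h with the indicated concentrations. Ac-HH3 was detected by Western blot against a GAPDH loading control, quantified by densitometry and normalized to DMSO-treated cells. Data are mean ± SEM of two independent experiments; one-way ANOVA vs DMSO.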

Jurkat [38] = assay: Upregulation of Ac-HH3 level in human Jurkat cells incubated for 6 hrs by Western blot analysis; format: functional, cell-based; how it was run: as §1
Jurkat [39] = assay: Upregulation of Ac-SMC3 level in human Jurkat cells measured after 6 hrs by Western blot analysis; format: functional, cell-based; details: dose 0.0001-1 µM; how it was run: as §1

IC50 (Jurkat [4]): 2800 nM | IC50 (Jurkat [7]): 2500 nM | IC50 (A549): 17500 nM | IC50 (Jurkat [16]): 1500 nM | IC50 (HCT-116 [22]): 3800 nM | IC50 (Jurkat [25]): 2000 nM | IC50 (THP-1 [36]): > 33300 nM
SMILES: CCCCCCNNC(=O)c1ccc(CNC(=O)CN2CCC(c3ccc(NC4CCC(=O)NC4=O)cc3)CC2)cc1 (stereo not given)
Activity (HCT-116 [1]): Dose-Dependent Effect | Activity (Jurkat [2]): Active | Activity (Jurkat [3]): inactive | Activity (Jurkat [5]): Active | Activity (Jurkat [6]): Dose-Dependent Effect | Activity (Jurkat [8]): inactive | Activity (Jurkat [9]): inactive | Activity (HCT-116 [10]): Dose-Dependent Effect | Activity (Jurkat [11]): Active | Activity (HCT-116 [12]): Dose-Dependent Effect | Activity (Jurkat [13]): Active | Activity (Jurkat [14]): Active | Activity (THP-1 [15]): inactive | Activity (HCT-116 [17]): Dose-Dependent Effect | Activity (Jurkat [18]): Active | Activity (HCT-116 [19]): Active | Activity (Jurkat [20]): Active | Activity (Jurkat [21]): inactive | Activity (HCT-116 [23]): 4.28% | Activity (Jurkat [24]): Active | Activity (Jurkat [26]): Active | Activity (Jurkat [27]): Dose-Dependent Effect | Activity (Jurkat [28]): Dose-Dependent Effect | Activity (Jurkat [29]): inactive | Activity (HCT-116 [30]): Active | Activity (Jurkat [31]): inactive | Activity (Jurkat [32]): Dose-Dependent Effect | Activity (HCT-116 [33]): Dose-Dependent Effect | Activity (THP-1 [34]): Active | Activity (HCT-116 [35]): Active | Activity (Jurkat [37]): Dose-Dependent Effect | Activity (Jurkat [38]): Dose-Dependent Effect | Activity (Jurkat [39]): Dose-Dependent Effect
